# From ChEMBL document CHEMBL1124926, “Structure-activity relationships of antifilarial antimycin analogues: a multivariate pattern recognition study” (J Med Chem, 1990)
# Tests used:
# [1] = Negative log transformed activity; type: ADME; parameters: unit not given here
# Acanthocheilonema viteae = experiment: In vitro macrofilaricidal activity against Dipetalonema viteae was determined using the leakage of incorporated radiolabeled adenine method.; type: functional, organism-based
# Outline: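 D. viteae adult females were labelled with radiolabelled adenine, then exposed for 120 h to concentrations descending from 10 μM in serum-free Eagle's minimal essential medium. Viability was scored as leakage of incorporated label into the medium, and the EC50 was the concentration releasing 50% of the adenine taken up.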
# Brugia pahangi [2] = experiment: (§1) In vivo percent reduction of Brugia pahangi worm in gerbils; type: functional; parameters: concentration or dose not given beside the values
# Outline: (§2)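 Animals were autopsied 35 days after the final dose, and worm recoveries were compared with those from untreated controls.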
# Brugia pahangi [3] = experiment: as §1; type: functional; outline: as §2
# Brugia pahangi [4] = experiment: In vivo percent reduction of Brugia pahangi worm in gerbils; Some toxicity; type: functional; outline: as §2
-Log activity [1],Compound,EC50 (Acanthocheilonema viteae) [nM],Worm reduction (Brugia pahangi [2]) [%],Worm reduction (Brugia pahangi [3]) [%],Worm reduction (Brugia pahangi [4]) [%]
1.13,O=C(Nc1ccc(C(=O)c2ccc(Cl)cc2)c(Cl)c1)c1cc([N+](=O)[O-])ccc1O,74,14,–,–
0.32,CSc1ccc(O)c(C(=O)Nc2ccc(Oc3ccc(Cl)cc3)c(Cl)c2)c1,480,58,–,–
1.07,O=C(Nc1ccc(Oc2cccc(C(F)(F)F)c2)c(Cl)c1)c1cc([N+](=O)[O-])ccc1O,85,74,–,–
0.89,CCCCCCCCCCCCCCNC(=O)c1cc([N+](=O)[O-])ccc1O,128,–,–,–
0.48,O=C(c1ccc(Cl)cc1)c1cc([N+](=O)[O-])ccc1O,330,61,–,–
-0.41,CCCCCCCCNC(=O)c1cccc(NC=O)c1O,2600,–,–,–
-1,CCCCCCNC(=O)c1cccc(NC=O)c1O,> 10000,–,–,–
1.36,O=C(Nc1ccc(Sc2ccc(Cl)cc2)c(Cl)c1)c1cc([N+](=O)[O-])ccc1O,44,70,–,–
0.82,O=C(Nc1ccc(Oc2ccc(Cl)cc2)c(Cl)c1)c1cccc([N+](=O)[O-])c1O,150,–,–,–
0.42,CSc1cccc(C(=O)Nc2ccc(Oc3ccc(Cl)cc3)c(Cl)c2)c1O,380,52,–,–
0.77,COc1ccc(Oc2ccc(NC(=O)c3cc([N+](=O)[O-])ccc3O)cc2Cl)cc1,170,61,–,–
-0.85,CCCCCCCCCCCCCCNC(=O)c1cccc(NC=O)c1O,7000,–,80,–
1.36,CCCCCCCCCCCCCCNC(=O)c1cc(Cl)cc([N+](=O)[O-])c1O,43.5,–,–,–
1.55,O=C(Nc1ccc(Oc2ccc(SC(F)(F)F)cc2)c(Cl)c1)c1cc([N+](=O)[O-])ccc1O,28,–,–,85

# Continued, molecule first:
Compound,-Log activity [1],EC50 (Acanthocheilonema viteae) [nM],Worm reduction (Brugia pahangi [2]) [%],Worm reduction (Brugia pahangi [3]) [%],Worm reduction (Brugia pahangi [4]) [%]
O=C(Nc1ccc(Oc2ccc(Cl)cc2)c(Cl)c1)c1cc([N+](=O)[O-])ccc1O,1.4,40,80.6,–,–
O=C(Nc1ccc(Nc2ccc(Cl)cc2)c(Cl)c1)c1cc([N+](=O)[O-])ccc1O,0.43,370,48,–,–
O=CNc1cccc(C(=O)Nc2ccc(Oc3ccc(Cl)cc3)c(Cl)c2)c1O,-0.38,2400,–,–,–
CC(C)(C)c1ccc(NC(=O)c2cc([N+](=O)[O-])ccc2O)cc1,0.23,590,44,–,–
O=C(Nc1ccc(Oc2ccc(C(F)(F)F)cc2)cc1)c1cc([N+](=O)[O-])ccc1O,1.02,95,72,–,–
CS(=O)(=O)c1cccc(C(=O)Nc2ccc(Oc3ccc(Cl)cc3)c(Cl)c2)c1O,0.3,500,42,–,–
O=C(Nc1ccc(C(O)c2ccccc2)cc1)c1cc([N+](=O)[O-])ccc1O (centres undefined),-1,> 10000,39,–,–
CCCCCCCCCCCCNC(=O)c1cc([N+](=O)[O-])ccc1O,1.41,39,0,–,–
CCCCCCCCCCCCCCNC(=O)c1cccc(NC(C)=O)c1O,-0.9,8000,–,–,–
CCCCCCCCCCCCCCCCNC(=O)c1cccc([N+](=O)[O-])c1O,-0.04,1100,–,–,–
C[S+]([O-])c1ccc(O)c(C(=O)Nc2ccc(Oc3ccc(Cl)cc3)c(Cl)c2)c1 (centres undefined),-0.88,7500,84,–,–
CS(=O)(=O)c1ccc(O)c(C(=O)Nc2ccc(Oc3ccc(Cl)cc3)c(Cl)c2)c1,0,1000,28,–,–
O=C(Nc1ccc(Oc2cccc(C(F)(F)F)c2)cc1)c1cc([N+](=O)[O-])ccc1O,1.03,94,80,–,–
CCCCCCCCCCCCCCNC(=O)c1cccc([N+](=O)[O-])c1O,0.82,152,–,–,–
O=C(Nc1ccc(Oc2ccccc2)cc1)c1cc([N+](=O)[O-])ccc1O,0.1,800,89,–,–
N#Cc1ccc(O)c(C(=O)Nc2ccc(Oc3ccc(Cl)cc3)c(Cl)c2)c1,1.84,14.5,17,–,–
O=C(Nc1ccc(Oc2ccc([N+](=O)[O-])cc2Cl)cc1)c1cc([N+](=O)[O-])ccc1O,0.92,120,70,–,–
